The nature of data set [1]: Stability to hydrolysis of the imide ring in PBS buffer. The format is physicochemical. Summed up:
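Fluorophore-bearing model peptides are incubated in PBS at pH 6, 7 and 8 and 28 °C, with fluorescence monitored in a 96-well plate over 24 hrs. For the 4-DMAP peptide, percent conversion is the percent loss of fluorescence from time zero.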

The nature of data set [2]: Photophysical properties of the fluorescent KR peptides. The format is physicochemical. The conditions noted are these: visible spectrum.
The conditions of data set [3]: cited from earlier work.
Data set [4] is described as follows: Stability toward 4-methylpiperidine / piperidine. The format is physicochemical. The following applies: during preparation of fluorescent peptides by SPPS. Summed up:
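Resin-bound model peptides are treated with 4-methylpiperidine under conditions simulating a standard Fmoc-deprotection cycle. Treated and untreated samples are cleaved from the resin under acidic conditions. Crude mixtures are analysed by HPLC and ESI mass spectrometry for hydrolysis byproducts.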

Data on six compounds can be found in PMC2647014 (Journal of the American Chemical Society, 2008).

With `CN(C)c1ccc2c(c1)C(=O)NC2=O` [4-DMAP, 4-N,N-dimethylaminophthalimide, reference compound], the “hydrolysis product fluorescence (in words)” value in data set [1] (hydrolysis of the imide ring, high pH) is listed as “non-fluorescent byproduct”. Consider `CN(C)c1ccc2c3c(cccc13)C(=O)NC2=O` [4-DMN, 4-N,N-dimethylamino-1,8-naphthalimide], for which, in data set [1] (PBS buffer, 28 °C, 24 hrs, Figure 2b, harshest conditions anticipated), the “fluorescence emission after 24 hrs (in words)” value was “no significant change in fluorescence”. `CN(C)c1ccc2c3c(cccc13)C(=O)N(C[C@H](N)C(=O)O)C2=O` [4-DMNA, 4-N,N-dimethylamino-1,8-naphthalimidoalanine]: in data set [2], the “wavelength of excitation of the fluorophore / amino acid” value is on record as 400-450 nm. The “relative stability of fluorescent side-chain (in words)” value in data set [1] (compared with 4-DAPA and 6-DMNA) was “significantly more stable than those of 4-DAPA and 6-DMNA”.

Regarding `CN(C)c1ccc2cc3c(cc2c1)C(=O)NC3=O` [6-DMN, 6-N,N-dimethylamino-2,3-naphthalimide, reference compound], the “emission maximum of fluorescent species from hydrolysis” value in data set [1] (hydrolysis product, high pH) was 470-480 nm.

Regarding `CN(C)c1ccc2cc(C(=O)CBr)ccc2c1` [BADAN, 6-bromoacetyl-2-dimethylaminonaphthalene], in data set [3], the “fluorescence quantum yield in water (Φwater)” value was 0.18. Take `CN(C)c1ccc2c3c(cccc13)C(=O)N(C[C@H](NC(=O)OCC1c3ccccc3-c3ccccc31)C(=O)O)C2=O` [compound 4, N-α-Fmoc-(4-N,N-Dimethylamino-1,8-naphthalimido)-alanine]: the “susceptibility to piperidine (in words)” value in data set [4] is reported as “shows no susceptibility to piperidine”.
